Wee1 degr inh – inhibitors of human Wee1 degradation; reporter increase, % at 5 µM; P30291; AID 1321; HeLa Luc-Wee1K328M stability, luciferase luminescence; 100% = proteasome inhibitor MG132 effect; 220,000 tested, 1.2% active;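 active means activation above the mean of all tested compounds plus 3 SD, set per screening run, cut at about 8.8% in these data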;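 further: cells exposed to compound for 20 h before luminescence read; 0% = DMSO alone and 100% = MG132 at 30 µM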
Runt-SMMHC FRET – blocks binding of human RUNX1 Runt domain to CBFb-SMMHC | Q01196+Q13951 | Cerulean-Runt/Venus-CBFb-SMMHC FRET ratio 530/480, 1 h | inhibition, % at 20 µM | 220,000 tested, 0.74% active | AID 1434;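 active means mean inhibition across duplicate retests at 20 µM reaching about 50%, limit read from the data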;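 further: 0% = DMSO wells and 100% = wells with excess untagged CBFb-SMMHC; inhibitors lower the FRET ratio by blocking Runt binding to CBFb-SMMHC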
Target sequence (Q01196 whole entry, looked up, the tested form may be a part): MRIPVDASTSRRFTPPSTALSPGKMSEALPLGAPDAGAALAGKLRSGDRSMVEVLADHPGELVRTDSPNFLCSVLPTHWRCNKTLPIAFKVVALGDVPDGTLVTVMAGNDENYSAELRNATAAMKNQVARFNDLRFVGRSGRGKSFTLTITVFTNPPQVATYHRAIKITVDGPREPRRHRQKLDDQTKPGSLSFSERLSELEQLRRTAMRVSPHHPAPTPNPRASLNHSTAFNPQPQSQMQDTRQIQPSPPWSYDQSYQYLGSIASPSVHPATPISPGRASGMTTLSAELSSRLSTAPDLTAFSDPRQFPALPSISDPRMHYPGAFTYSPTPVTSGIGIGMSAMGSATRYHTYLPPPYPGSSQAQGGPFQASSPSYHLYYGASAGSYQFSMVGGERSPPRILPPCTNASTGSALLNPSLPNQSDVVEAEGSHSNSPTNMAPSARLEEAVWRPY
Target sequence (Q13951 whole entry, looked up, the tested form may be a part): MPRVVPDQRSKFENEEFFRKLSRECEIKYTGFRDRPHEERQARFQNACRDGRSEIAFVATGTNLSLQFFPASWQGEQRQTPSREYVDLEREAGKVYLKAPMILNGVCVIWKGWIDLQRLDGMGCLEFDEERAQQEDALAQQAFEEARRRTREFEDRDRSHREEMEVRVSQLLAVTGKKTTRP
Runt-CBFb FRET – Runt domain-CBFb interaction inhibition | 220,000 tested, 0.46% active | Cerulean-Runt/Venus-CBFb FRET ratio 530/480, 1 h | inhibition, % at 20 µM | AID 1496;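 active means inhibition over about 50% at 20 µM in the single-dose screen, limit read from the data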;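 further: 0% = DMSO wells and 100% = excess unlabeled CBFb competitor control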
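Assay system: Cerulean-tagged RUNX1 Runt domain (FRET donor) fusion protein / Amount: 100 nM each of Venus-CBFb and Cerulean-Runt domain / Medium: Tris buffer pH 7.5 with salts and BSA / Also added: Venus-CBFb 100 nM / Schedule: 1 h complex formation plus 1 h compound treatment, room temperature / Signal: FRET fluorescence / Read-out: loss of energy transfer signal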
RanGTP-Impb inh – inhibitors of RanGTP-importin-beta interaction, primary screen, biochemical, FRET, CFP-Ran, YFP-importin-beta, homogeneous. cell-free CFP-Ran/YFP-importin-beta FRET ratio. inhibition, % (concentration not given with the values). 300,000 tested, 1.1% active. AID 2216;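 active means more than half of the replicate wells show a fall in the fluorescence ratio signal beyond about 16%, limit read from the data, passing the limit was not always enough; inconclusive means exactly half of the replicate wells pass the set limit; inactive means fewer than half of replicates pass the limit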;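 further: 0% = DMSO wells and 100% = Ran loaded with GDP instead of GTP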
AI-2 QS mod – modulates the Vibrio harveyi AI-2 quorum sensing system; Vibrio harveyi JMH597 AI-2 luminescence/OD600 ratio, 9 h; hits give low values; strain lacks LuxN and CqsS sensors; 0 = neutral-control median; activity change, % at 7.5 µM; 300,000 tested, 0.4% active; in the data active means activity change below about -75%, passing the limit was not always enough; inconclusive means no clear call, values can overlap the other calls;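 further: luminescence divided by OD600 gain over 9 h not by final OD600 alone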
proKLK7 act – activators of human kallikrein-7 zymogen; 370,000 tested, 0.9% active; purified proKLK7, EDANS-DABCYL substrate fluorescence; 100% is mature enzyme control, 0% vehicle; P49862; AID 652039; activation, % at 7 µM;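 active means activation above the mean of all tested compounds plus 3 SD, computed per campaign excluding outliers beyond control limits, cut at about 13% in these data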
proKLK7 act conf – confirmation of human kallikrein-7 zymogen activators | purified proKLK7, EDANS-DABCYL substrate fluorescence; scaled: vehicle 0, mature enzyme 100 | 3,200 tested, 68% active | shares compounds with proKLK7 act | activation, % at 7 µM;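 active means activation, as change over the incubation, above the mean of all tested compounds plus 3 SD, cut at about 13% in these data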
EDANS interfere – counter-screen for kallikrein-7 activators: EDANS-DABCYL optical interference | shares compounds with proKLK7 act | 3,200 tested, 80% active | activation, % at 7 µM | EDANS-DABCYL substrate fluorescence interference, no enzyme, 4 h; solvent 0%, active enzyme control 100%;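 active means activation above the all-compound mean plus 3 SD, ignoring values outside control-based bounds, cut at about 4.8% in these data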;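 further: value is the 4 h activation minus the activation read at time zero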
The depositor's hits bear a star; ? = inconclusive; nt = not tested or not shown. This is a sample that favours compounds with a hit; in the whole collection about 2.9% have one here.

SMILES	Wee1 degr inh	Runt-SMMHC FRET	Runt-CBFb FRET	RanGTP-Impb inh	AI-2 QS mod	proKLK7 act	proKLK7 act conf	EDANS interfere
CC12CCC(=O)N1c1c(sc3nc(N4CCOCC4)c4c(c13)CCCC4)C(=O)N2 (configuration not stated)	0.4	95.9*	5.1	-1.0	7.6	20.3*	69.0*	67.7*
CCOc1ccc(-n2c(SCC(=O)c3ccc4ccccc4c3)nnc2-c2ccco2)cc1	nt	nt	nt	nt	nt	-0.2	nt	nt
CCC(C)NC(=O)c1cc2cc3ccc(OC)cc3nc2s1 (configuration not stated)	9.0*	-4.4	-1.3	0.9	32.2	30.4*	3.3	5.7*
Cc1oc2c(CN3CCC(C)CC3)c(O)ccc2c(=O)c1-c1ccccc1	nt	nt	nt	-2.4	1.2	36.5*	40.1*	44.8*
O=S(=O)(O)c1ccc(N2N=C(c3ccccc3)CC2c2ccccc2)cc1 (configuration not stated)	-3.0	21.6	5.2	?	18.5	56.0*	71.7*	65.5*
CN1CCN(C(=O)c2cnc(Cc3c[nH]c4ccccc34)c(I)c2)CC1	nt	nt	nt	nt	nt	0.2	nt	nt
CCCN(CCC)CCCNC(=O)c1cc2c(=O)n(CC)c3ccccc3c2s1	nt	nt	nt	-5.1	1.9	18.8*	-8.2	-11.6
Cc1nc2nc(-c3ccc(F)cc3)cn2nc1C	nt	nt	nt	95.2*	5.2	66.6*	68.7*	59.4*
CC1CCN(S(=O)(=O)c2cnc[nH]2)CC1	nt	nt	nt	1.9	-5.9	-0.5	nt	nt
O=c1c(-c2ccc(Cl)cc2)coc2c(CN3CCCCC3)c(O)ccc12	nt	nt	nt	-0.1	28.5	13.7*	21.5*	27.1*
C[C@@H]1CCN(C2CC2)S(=O)(=O)c2ccc(N3CCC[C@@H]3CO)cc2O1	nt	nt	nt	nt	nt	-0.1	nt	nt
COc1cc2sc3cc(NCC[C@@H]4CCCN4C)ccc3c(=O)c2cc1OC	nt	nt	nt	nt	nt	20.8*	-68.0	-64.6
Cn1c(=O)c2cc(NC(=S)NCc3ccccc3F)ccc2n1C	nt	nt	nt	nt	nt	34.3*	9.6	8.7*
Cn1c(=O)c2cc(NC(=S)NC3CC3)ccc2n1Cc1ccc(F)cc1	nt	nt	nt	nt	nt	13.7*	9.3	13.7*
CCC(C)c1ccccc1NC(=O)C(C)OC(=O)CN1C(=O)NC(C)(C)C1=O (configuration not stated)	nt	nt	nt	3.6	23.9	-0.4	nt	nt
COc1ccc(-c2cc(=Nc3c(C)n(C)n(-c4ccccc4)c3=O)c3ccccc3o2)cc1	0.8	-2.7	-0.7	-1.5	11.2	39.6*	43.5*	53.4*
Cc1ccc([C@H]2C(C(=O)O)=CC[C@@H](c3ccc4c(c3)OCO4)N2S(=O)(=O)c2ccc(C)cc2)cc1	nt	nt	nt	nt	nt	0.7	nt	nt
CCOC(=O)c1c(C)nc(C)c(C(=O)OCC)c1-c1ccccc1	2.6	-4.0	nt	3.2	nt	nt	nt	nt
Nc1ccc(-c2nc3ccc([N+](=O)[O-])cc3[nH]2)cc1	4.3	1.5	-5.4	-3.7	18.5	0.1	nt	nt
CCc1ccc(-c2cn3nc(C)c(C)nc3n2)cc1	-3.3	74.3	nt	106.7*	8.0	49.5*	72.8*	72.0*
Cc1ccc2nc3c(cc(C#N)c(=O)n3-c3nccs3)c(=O)n2c1	-0.3	65.3*	12.5	191.4*	13.0	25.2*	61.3*	73.3*
COc1cc2sc3cc(NCc4ccc5c(c4)OCO5)ccc3c(=O)c2cc1OC	nt	nt	nt	nt	nt	-7.2	nt	nt
COC(=O)c1nc2n(n1)C(c1cccc(Cl)c1)C1=C(CCCC1=O)N2 (configuration not stated)	0.3	2.3	1.6	-2.7	31.1	20.3*	13.9*	18.6*
COc1ccc2cc3cc(C(=O)NCCCN4CCOCC4)oc3nc2c1	1.0	2.3	1.4	4.3	9.2	48.5*	63.9*	68.9*
CCc1ccc(NC(=O)CCc2ccc(C)o2)cc1	nt	nt	nt	0.9	?	0.5	nt	nt
SMILES	Wee1 degr inh	Runt-SMMHC FRET	Runt-CBFb FRET	RanGTP-Impb inh	AI-2 QS mod	proKLK7 act	proKLK7 act conf	EDANS interfere
C=C1CC(C(=O)N/N=C/c2ccccc2)C1	-1.1	-6.3	-1.1	-4.2	-0.8	-0.3	nt	nt
O=C1C=C(c2cnc3ccccc3c2)C[C@@H](c2ccc3c(c2)OCO3)C1	nt	nt	nt	nt	nt	0.3	nt	nt
COc1ccc(OC)c(/C=C/C(=O)OCC(=O)NCc2cccs2)c1	nt	nt	nt	nt	nt	14.9*	9.3	21.0*
CN(C)c1ccc(/C=C/c2cccc[n+]2[O-])cc1	9.9*	-200.5	-252.1	-283.8	4.9	31.7*	215.6*	235.6*
S=c1[nH]nc(-c2cc(-c3ccccc3)n[nH]2)n1/N=C/C(Br)=C/c1ccccc1	7.8	7.0	11.2	0.2	21.9	-1.1	nt	nt
CCOc1ccc2[nH]c(SCC(=O)OC)c([N+](=O)[O-])c2c1	0.5	-121.3	-160.0	-55.6	4.4	13.3*	18.5*	16.0*
Cc1cccc(NC(=O)c2ccc(S(=O)(=O)N3CCCC3)cc2)c1C	nt	nt	nt	1.9	13.8	-0.1	nt	nt
COc1cc(C)cc(C(=O)C=Cc2ccccc2)c1O	nt	nt	nt	nt	nt	14.1*	9.1	10.8*
C=CCn1c(SCc2ccc(C(=O)Nc3ccccc3)cc2)nnc1-c1ccccc1	1.5	-10.4	-2.9	-1.3	-8.4	nt	nt	nt
CCc1cccc(C)c1NC(=O)COC(=O)c1c2c(nc3ccccc13)/C(=C\c1cccs1)CCC2	-0.6	-24.3	-11.4	3.9	33.7	-0.5	nt	nt
CCc1cc(=O)oc2c3c(cc(OCC(=O)NCCCC(=O)O)c12)OC(C)(C)CC3	nt	nt	nt	5.5	-18.1	28.8*	65.3*	65.5*
COc1cc(/C=C/c2cc[n+](C)cc2)ccc1OCC(=O)Nc1ccccc1	nt	nt	nt	-34.0	5.9	24.3*	27.8*	24.8*
Cc1ccc(C(C(=O)NCc2ccccc2)N(C(=O)c2ccccn2)c2ccccc2)o1 (configuration not stated)	nt	nt	nt	1.6	12.0	0.3	nt	nt
COC(=O)C1=C(C)N(Cc2cccc(C(F)(F)F)c2)C(=NCc2ccccc2C(F)(F)F)NC1c1ccc(Cl)cc1 (configuration not stated)	nt	nt	nt	nt	nt	0.2	nt	nt
CCc1c(C)c(C#N)c2nc3ccccc3n2c1NCCCN(C)C	nt	nt	nt	nt	nt	4.2	nt	nt
CC1(C)Cc2c(sc(NC(=O)c3ccc4c(c3)OCCO4)c2C(N)=O)C(C)(C)N1	nt	nt	nt	-4.2	13.3	1.4	nt	nt
COc1cc2ccc(=O)oc2cc1O	nt	nt	nt	nt	nt	95.0*	76.7*	83.1*
Cc1oc2c(CN3CCOCC3)c(O)ccc2c(=O)c1-c1ccc(Cl)cc1	1.3	-2.3	1.1	2.9	-6.1	49.3*	7.5	6.1*
